# Data taken from ChEMBL document CHEMBL3046095, “Synthesis and antiviral activities of amide derivatives containing the alpha-aminophosphonate moiety” (J Agric Food Chem, 2008).
# System: Tobacco mosaic virus
# Test: Antiviral activity against Tobacco mosaic virus (TMV) inoculated on whole Nicotiana tabacum leaves followed by smearing with 500 ug/mL compound solution on left side of leaves assessed as viral infection curative effect measured 3 to 4 days post viral infection
# Type: functional
# Method in brief: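 Whole same-age growing N. tabacum leaves were dip-inoculated with TMV at 6 × 10^-3 mg/mL, then washed with water and dried. Compound solution was smeared on left half, solvent on right half as control. Local lesions were counted 3–4 d after inoculation, three repetitions per compound. Inhibition % = (control mean lesions − treated mean lesions)/control mean lesions × 100.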
row,Structure (SMILES),Activity [%]
1,CCOP(=O)(OCC)C(NC(=O)c1ccccc1C(F)(F)F)c1ccccc1F (stereo not given),2.1
2,CCOP(=O)(OCC)C(NC(=O)c1ccccc1Cl)c1ccccc1F (stereo not given),19.7
3,CCOP(=O)(OCC)C(NC(=O)/C=C/c1ccccc1)c1ccccc1F (stereo not given),22.4
4,CCOP(=O)(OCC)C(NC(=O)c1cc(OC)c(OC)c(OC)c1)c1ccccc1F (stereo not given),17.1
5,CCOP(=O)(OCC)C(NC(=O)c1ccccc1F)c1ccccc1F (stereo not given),20.8
6,CCOP(=O)(OCC)C(NC(=O)c1ccccc1)c1ccccc1F (stereo not given) [DIETHYL BENZAMIDO(2-FLUOROPHENYL)METHYLPHOSPHONATE],32.2
7,CCOP(=O)(OCC)C(NC(=O)c1ccccc1)c1ccccc1 (stereo not given) [DIETHYL BENZAMIDO(PHENYL)METHYLPHOSPHONATE],8.7
8,CCOP(=O)(OCC)C(NC(=O)c1ccccc1C(F)(F)F)c1ccccc1 (stereo not given) [DIETHYL PHENYL(2-(TRIFLUOROMETHYL)BENZAMIDO)METHYLPHOSPHONATE],2.4
9,"CCOP(=O)(OCC)C(NC(=O)c1cc(OC)c(OC)c(OC)c1)c1ccccc1 (stereo not given) [DIETHYL PHENYL(3,4,5-TRIMETHOXYBENZAMIDO)METHYLPHOSPHONATE]",35.6
10,CCOP(=O)(OCC)C(NC(=O)c1cccc(F)c1)c1ccccc1 (stereo not given) [DIETHYL(3-FLUOROBENZAMIDO)(PHENYL)METHYLPHOSPHONATE],24.6

# System: Tobacco mosaic virus
# Test: Antiviral activity against Tobacco mosaic virus (TMV) pre-treated with 500 ug/mL compound for 30 min followed by inoculation on left side of Nicotiana tabacum leaves assessed as virus inactivation effect measured 3 to 4 days post viral infection
# Type: functional
# Method in brief: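 Inactivation assay on N. tabacum leaves, with a solvent–virus mixture inoculated as control. Local lesion numbers were recorded 3–4 d after inoculation, three repetitions per compound. Inhibition % was derived from mean lesion counts relative to control.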
row,Structure (SMILES),Activity [%]
1,CCOP(=O)(OCC)C(NC(=O)c1ccccc1C(F)(F)F)c1ccccc1F (stereo not given),62.2
2,CCOP(=O)(OCC)C(NC(=O)c1ccccc1Cl)c1ccccc1F (stereo not given),39
3,CCOP(=O)(OCC)C(NC(=O)/C=C/c1ccccc1)c1ccccc1F (stereo not given),51.5
4,CCOP(=O)(OCC)C(NC(=O)c1cc(OC)c(OC)c(OC)c1)c1ccccc1F (stereo not given),33.7
5,CCOP(=O)(OCC)C(NC(=O)c1ccccc1F)c1ccccc1F (stereo not given),80
6,CCOP(=O)(OCC)C(NC(=O)c1ccccc1)c1ccccc1F (stereo not given) [DIETHYL BENZAMIDO(2-FLUOROPHENYL)METHYLPHOSPHONATE],70
7,CCOP(=O)(OCC)C(NC(=O)c1ccccc1)c1ccccc1 (stereo not given) [DIETHYL BENZAMIDO(PHENYL)METHYLPHOSPHONATE],42.4
8,CCOP(=O)(OCC)C(NC(=O)c1ccccc1C(F)(F)F)c1ccccc1 (stereo not given) [DIETHYL PHENYL(2-(TRIFLUOROMETHYL)BENZAMIDO)METHYLPHOSPHONATE],45.3
9,"CCOP(=O)(OCC)C(NC(=O)c1cc(OC)c(OC)c(OC)c1)c1ccccc1 (stereo not given) [DIETHYL PHENYL(3,4,5-TRIMETHOXYBENZAMIDO)METHYLPHOSPHONATE]",45.6
10,CCOP(=O)(OCC)C(NC(=O)c1cccc(F)c1)c1ccccc1 (stereo not given) [DIETHYL(3-FLUOROBENZAMIDO)(PHENYL)METHYLPHOSPHONATE],82.1

# System: Tobacco mosaic virus
# Test: Antiviral activity against Tobacco mosaic virus (TMV) inoculated on 500 ug/mL compound smeared Nicotiana tabacum leaves assessed as protective effect against viral infection measured 3 to 4 days post viral infection
# Type: functional
# Method in brief: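 Half-leaf assay on same-age growing Nicotiana tabacum leaves: compound solution smeared on left half, solvent on right half as control. After 12 h, leaves scattered with silicon carbide were brush-inoculated with TMV at 6 × 10^-3 mg/mL. Local lesions were counted 3–4 d post-inoculation, three repetitions. Inhibition % = (control mean lesions − treated mean lesions)/control mean lesions × 100.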
row,Structure (SMILES),Activity [%]
1,CCOP(=O)(OCC)C(NC(=O)c1ccccc1C(F)(F)F)c1ccccc1F (stereo not given),39.2
2,CCOP(=O)(OCC)C(NC(=O)c1ccccc1Cl)c1ccccc1F (stereo not given),40.9
3,CCOP(=O)(OCC)C(NC(=O)/C=C/c1ccccc1)c1ccccc1F (stereo not given),39
4,CCOP(=O)(OCC)C(NC(=O)c1cc(OC)c(OC)c(OC)c1)c1ccccc1F (stereo not given),41.2
5,CCOP(=O)(OCC)C(NC(=O)c1ccccc1F)c1ccccc1F (stereo not given),50
6,CCOP(=O)(OCC)C(NC(=O)c1ccccc1)c1ccccc1F (stereo not given) [DIETHYL BENZAMIDO(2-FLUOROPHENYL)METHYLPHOSPHONATE],43.1
7,CCOP(=O)(OCC)C(NC(=O)c1ccccc1)c1ccccc1 (stereo not given) [DIETHYL BENZAMIDO(PHENYL)METHYLPHOSPHONATE],39.1
8,CCOP(=O)(OCC)C(NC(=O)c1ccccc1C(F)(F)F)c1ccccc1 (stereo not given) [DIETHYL PHENYL(2-(TRIFLUOROMETHYL)BENZAMIDO)METHYLPHOSPHONATE],41.1
9,"CCOP(=O)(OCC)C(NC(=O)c1cc(OC)c(OC)c(OC)c1)c1ccccc1 (stereo not given) [DIETHYL PHENYL(3,4,5-TRIMETHOXYBENZAMIDO)METHYLPHOSPHONATE]",42
10,CCOP(=O)(OCC)C(NC(=O)c1cccc(F)c1)c1ccccc1 (stereo not given) [DIETHYL(3-FLUOROBENZAMIDO)(PHENYL)METHYLPHOSPHONATE],56
